Measurements pooled from the literature.
Lines come from different studies, so protocols differ.
Target: Aurora kinase B (AURKB, Homo sapiens, UniProt Q96GD4)

With O=C(c1ccc(Nc2ncc(Cl)c(-c3cc4ccccc4s3)n2)cc1)N1CCC(N2CCCC2)CC1 the remaining binding was 17% (binding, competition with immobilised ligand; 1 µM).
O=C(NCC1CCOCC1)c1n[nH]cc1NC(=O)c1c(F)cccc1F gave a remaining binding of 78% (binding, competition with immobilised ligand; 1 µM).
O=C1CCc2cc(Nc3cc(OC4CCOCC4)c([N+](=O)[O-])cc3Cl)ccc2N1 gave a remaining binding of 86% (cell-free assay, competition with immobilised ligand; 1 µM).
COc1ccnn2ncc(-c3ccnc(N(C)C)n3)c12 gave a remaining binding of 100% (binding; 1 µM).
With COc1ccc2c(O[C@@H]3C[C@H]4C(=O)N[C@]5(C(=O)O)CC5/C=C\CCCCC[C@H](NC(=O)OC5CCCC5)C(=O)N4C3)cc(-c3csc(NC(=O)C(C)C)n3)nc2c1C (some centres unmarked) the remaining binding was 91% (cell-free assay, competition with immobilised ligand; 1 µM).
With COc1cnc(Nc2cccc(S(N)(=O)=O)c2)nc1N1CCN(c2ccccc2)C(=O)C1 the remaining binding was 63% (binding, competition with immobilised ligand; 1 µM).
The remaining binding of C[C@@H]1CN(c2cc(-c3n[nH]c4ccc(OC5(C)CC5)cc34)ncn2)C[C@H](C)O1 is reported as 73% (cell-free assay, competition with immobilised ligand; 0.1 µM).
For O=C(c1ccc(Nc2ncc(Cl)c(-c3ccc(Cl)s3)n2)cc1)N1CCC(N2CCCC2)CC1, the remaining binding was 8.3% (binding, competition with immobilised ligand; 1 µM).
For c1cncc(-c2cccc(Nc3nccc(NC4CCCCC4)n3)c2)c1, the remaining binding was 23% (binding, competition with immobilised ligand; 10 µM).
COc1cnc(Nc2cccc(S(N)(=O)=O)c2)nc1N1CCN(c2ccccc2)CC1 gave a remaining binding of 89% (binding, competition with immobilised ligand; 1 µM).
For C=CC(=O)N1CCC(C(=O)NCC(=O)N2CCN(c3nc(-c4cnc(N)nc4C(F)F)nc(N4CCOCC4)n3)CC2)CC1, the remaining binding was 56% (binding, competition with immobilised ligand; 1 µM).
For Cc1c(C(=O)O)cc(-c2ccc(C3CCNCC3)cc2)c2ccc(-c3ccc(C(F)(F)F)cc3)cc12, the remaining binding was 100% (cell-free assay, competition with immobilised ligand; 1 µM).
CN(CCCC(F)(F)F)c1nccc(-c2cnn3ncccc23)n1 gave a remaining binding of 98% (binding; 1 µM).
N#Cc1ccccc1CSc1nnc2c(n1)[nH]c1ccccc12 gave a remaining binding of 100% (binding, competition with immobilised ligand; 10 µM).
F[C@@H]1CCN(c2nccc(-c3cnn4ncccc34)n2)C1 has a remaining binding of 100% (binding; 1 µM).
CN(c1ccnc(CNc2nc(Nc3ccc4c(c3)CC(=O)N4)ncc2C(F)(F)F)n1)S(C)(=O)=O gave a remaining binding of 9.9% (cell-free assay, competition with immobilised ligand; 1 µM).
C[C@H]1CCN(c2nccc(-c3cnn4ncccc34)n2)C1 has a remaining binding of 70% (binding; 1 µM).
Cc1cnc(Nc2ccc(C(=O)N3CCC(N4CCCC4)CC3)cc2)nc1-c1cc2ccccc2s1 gave a remaining binding of 6.8% (binding, competition with immobilised ligand; 1 µM).
CCN1CCN(Cc2ccc(C(=O)Nc3ccc(C)c(Oc4ccc5c(c4)CC(=O)N5)c3)cc2C(F)(F)F)CC1 has a remaining binding of 100% (binding, competition with immobilised ligand; 1 µM).
O=C(NCc1ncc(C(F)(F)F)cc1Cl)c1ccc2c(c1)C1(CCS(=O)(=O)CC1)[C@@H](C1CC1)N2S(=O)(=O)c1ccc(F)cc1 gave a remaining binding of 66% (cell-free assay, competition with immobilised ligand; 1 µM).
The remaining binding of N[C@H]1CCN(c2nccc(-c3cnn4ncccc34)n2)C1 is reported as 77% (binding; 1 µM).
CC(=O)N1CCC(c2ccc(C(=O)NC3=NCCN3)cc2C(F)(F)F)CC1 has a remaining binding of 100% (cell-free assay, competition with immobilised ligand; 1 µM).
C[C@@H]1CN(c2ccc3ncc(-c4ccc5[nH]nc(C6CC6)c5c4)n3n2)C[C@H](C)O1 has a remaining binding of 82% (binding, competition with immobilised ligand; 0.5 µM).
